Assay results: ChEMBL document CHEMBL3867454, “Corallocins A-C, Nerve Growth and Brain-Derived Neurotrophic Factor Inducing Metabolites from the Mushroom Hericium coralloides” (J Nat Prod, 2016)
pIC50: −log10 of the molar value. Values after ≈ are worked out from the molar mass of the structure shown. Active and inactive are the calls of the source. No cut-off for these calls is given here.

What was measured:
[1] = Cytotoxicity against human MCF7 cells measured after 5 days by MTT assay; type: functional, cell-based; settings: MCF7, 120 h
Outline: (§1)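 Compounds added from 30 μg/mL methanol stocks by serial dilution in 96-well plates. L929 was cultured in DMEM, MCF-7 and KB-3-1 in RPMI-1640, all with 10% FCS, 5% CO2, 37 °C, 5 days. Methanol was the negative control and epothilone A the positive control. IC50 values were derived from the dilution series.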

[2] = Upregulation of NGF expression in human 1321N1 cells at 68.9 uM measured after 6 hrs by semiquantitative RT-PCR analysis relative to DMSO-control; type: functional, cell-based
Outline: (§2)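 1321N1 astrocytes were grown to confluence on 3.5 cm plates and switched to serum-free DMEM 24 h before compound addition. Primers were specific for GAPDH, NGF (189 bp) and BDNF (101 bp). PCR programs: GAPDH 20 cycles at 60 °C annealing; NGF 30 cycles at 61 °C; BDNF 30 cycles at 58 °C. Products were run on 1% or 2% agarose, with GAPDH as loading control and identity confirmed by sequencing. n = 3 independent experiments.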

[3] = Cytotoxicity against human KB-3-1cells measured after 5 days by MTT assay; type: functional, cell-based; settings: KB 3-1, 120 h; outline: as §1
[4] = Cytotoxicity against mouse L929 cells measured after 5 days by MTT assay; type: functional, cell-based; settings: L929, 120 h; outline: as §1
[5] = Increase in BDNF expression in human 1321N1 cells at 68.9 uM measured after 6 hrs by semiquantitative RT-PCR analysis relative to DMSO-control; type: functional; outline: as §2
[6] = Antifungal activity against Mucor plumbeus MUCL 49355 measured after 20 to 24 hrs by serial dilution assay; type: functional
[7] = test system: 1321N1 (Homo sapiens); experiment: Cytotoxicity against human 1321N1 cells assessed as induction of cell death measured after 24 hrs; settings: pooled result: one value given for 2 cell lines, strains, targets or settings
[8] = Cytotoxicity against HUVEC measured after 5 days by MTT assay; type: functional, cell-based; settings: Homo sapiens, 120 h
[9] = Upregulation of NGF expression in human 1321N1 cells at 57.8 uM measured after 6 hrs by semiquantitative RT-PCR analysis relative to DMSO-control; type: functional, cell-based; outline: as §2
[10] = test system: 1321-N1; experiment: Induction of NGF secretion in human 1321N1 cells at 19.6 uM after 48 hrs; type: functional, cell-based
[11] = test system: PC-12; experiment: Intrinsic neurotrophic activity in rat PC12 cells in conditioned 1321N1 culture medium assessed as neurite outgrowth at 57.8 uM measured after 48 hrs by light microscopy method; type: functional, cell-based
[12] = test system: 1321-N1; experiment: Induction of NGF secretion in human 1321N1 cells at 57.8 uM after 48 hrs; type: functional, cell-based
[13] = test system: PC-12; experiment: Intrinsic neurotrophic activity in rat PC12 cells in conditioned 1321N1 culture medium assessed as neurite outgrowth at 19.6 uM measured after 48 hrs by light microscopy method; type: functional, cell-based
[14] = Upregulation of NGF expression in human 1321N1 cells at 19.6 uM measured after 6 hrs by semiquantitative RT-PCR analysis relative to DMSO-control; type: functional, cell-based; outline: as §2
[15] = Increase in BDNF expression in human 1321N1 cells at 19.6 uM measured after 6 hrs by semiquantitative RT-PCR analysis relative to DMSO-control; type: functional; outline: as §2

Structure (SMILES)	pIC50 [1]	fold change (FC) [2]	pIC50 [3]	pIC50 [4]	fold change (FC) [5]	MIC [6]	MNTC at 24 h [7]	pIC50 [8]	fold change (FC) [9]	Activity [10]	Activity [11]	Activity [12]	Activity [13]	fold change (FC) [14]	fold change (FC) [15]
COc1cc2c(c(O)c1C/C=C(\C)CCC=C(C)C)CN(CCc1ccc(O)cc1)C2=O	5.04	2	4.94	4.83	1.5	57.4 µM (≈ 25 µg/mL)	68.9 µM	5.68							
COc1cc2c(c(O)c1C/C=C(\C)CC/C=C(\C)C(=O)O)COC2=O							57.8 µM		3	Active	Active	Active			
COc1cc2c(c(O)c1C/C=C(\C)CCC=C(C)C)CN(CCc1c[nH]c3ccccc13)C2=O							19.6 µM			Active		Active	Active	5	1.9
